According to ChEMBL document CHEMBL1123044, “Benzodiazepine receptor binding and anticonflict activity in a series of 3,6-disubstituted pyridazino[4,3-c]isoquinolines devoid of anticonvulsant properties” (J Med Chem, 1985):

Columns and labels:
[1] = molecular target: GABA-A receptor; anion channel; assay: In vitro binding affinity against benzodiazepine receptor using [3H]diazepam as radioligand; assay type: protein-complex assay
[2] = system: Rattus norvegicus; assay: In vivo minimal effective dose for anticonflict activity by intraperitoneal administration in rats by the Vogel conflict procedure.; assay type: functional; conditions: ip, read-out: MED
Procedure, shortened: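 Male Wistar rats deprived of food 24 h and water 48 h; 10 per dose given compound ip in 0.5% methocel (4 mL/kg) 30 min before test. After 15 s free drinking of sweetened milk, 0.3 mA shocks were delivered through the spout in alternating 5-s on/off cycles over 5 min; shocks counted.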

[3] = Lethal dose analysed when administered intraperitoneally; assay type: toxicity, organism-based; conditions: mouse, in vivo, ip
Procedure, shortened: (§1)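 Acute toxicity was tested in male CD1 mice in groups of three per dose. Compounds were dispersed in 0.5% methocel and given ip at 10 mL/kg.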

[4] = system: Mus musculus; assay: Anticonvulsant activity against prevention of tonic extensor seizures in 50% mice in the presence of bicuculline (ip administration); assay type: functional
Procedure, shortened: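 Male CD1 mice, 10 per dose, given test compound ip in 0.5% methocel (10 mL/kg). Bicuculline, 2 mg/kg sc in aqueous solution, given 30 min later, following the metrazol protocol. ED50 is the dose preventing tonic extensor seizures in 50% of mice, obtained by Finney probit analysis with 95% confidence limits.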

[5] = molecular target: GABA-A receptor; anion channel (Rattus norvegicus) (UniProt O09028+P15431+P18506+P18508+P19969+P20236+P23574+P23576+P28471+P28473+P30191+P62813+P63079+P63138+Q91ZM7+Q9ES14); assay: Relative binding to GABA-A central benzodiazepine receptor in the presence and absence of 10e-4 M GABA (GABA shift); assay type: protein-complex assay
Procedure, shortened: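 Rat forebrain membranes incubated in triplicate with 0.4 nM [3H]flunitrazepam and varying ligand concentrations, with or without 0.1 mM GABA, 20 min at 37 °C. Specific binding: total minus binding with 1 μM unlabelled clonazepam. The ratio compares displacement curves obtained without versus with GABA.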

[6] = system: Mus musculus; assay: Anticonvulsant activity against prevention of tonic extensor seizures in 50% mice in the presence of metrazole (ip administration); assay type: functional
[7] = Lethal dose analysed in mice when administered intraperitoneally; assay type: toxicity, organism-based; conditions: mouse, in vivo, ip; procedure, shortened: as §1
[8] = system: Mus musculus; assay: Anticonvulsant activity against prevention of tonic extensor seizures in 50% mice in the presence of metrazole (ip administration); 0.11-0.28; assay type: functional
[9] = system: Mus musculus; assay: Anticonvulsant activity against prevention of tonic extensor seizures in 50% mice in the presence of bicuculline (ip administration); 0.13-0.25; assay type: functional

Compound | Ki [1] | minimal effective dose [2] | LD50 [3] | ED50 [4] | GABA ratio [5] | ED50 [6] | LD50 [7] | ED50 [8] | ED50 [9]
COc1ccc(-c2cc3nc(N(C)C)c4ccccc4c3nn2)cc1 | 63.3 nM | 10 mg/kg | > 600 mg/kg | > 100 mg/kg | 1.7 | > 100 mg/kg | – | – | –
COCCN(CCOC)c1nc2cc(-c3ccc(OC)cc3)nnc2c2ccccc12 | 1180 nM | 10 mg/kg | > 600 mg/kg | > 100 mg/kg | 2 | > 100 mg/kg | – | – | –
COc1ccc(-c2cc3nc(N4CCCCC4)c4ccccc4c3nn2)cc1 | 658 nM | 10 mg/kg | > 600 mg/kg | > 100 mg/kg | – | > 100 mg/kg | – | – | –
COc1ccc(-c2cc3nc(N4CCOCC4)c4ccccc4c3nn2)cc1 | 402 nM | 30 mg/kg | > 600 mg/kg | > 100 mg/kg | – | > 100 mg/kg | – | – | –
CCOc1nc2cc(-c3ccccc3)nnc2c2ccccc12 | 1500 nM | – | – | – | – | – | – | – | –
Clc1nc2cc(-c3ccccc3)nnc2c2ccccc12 | 6200 nM | – | – | – | – | – | – | – | –
CC(C)Oc1nc2cc(-c3ccccc3)nnc2c2ccccc12 | 1900 nM | – | – | – | – | – | – | – | –
Oc1nc2cc(-c3ccccc3)nnc2c2ccccc12 | 1700 nM | – | – | – | – | – | – | – | –
CCN(C)c1nc2cc(-c3ccccc3)nnc2c2ccccc12 | 65.2 nM | 10 mg/kg | 300 mg/kg | > 50 mg/kg | 1.5 | > 50 mg/kg | – | – | –
c1ccc(-c2cc3nc(N4CCOCC4)c4ccccc4c3nn2)cc1 | 152 nM | 15 mg/kg | 200 mg/kg | > 50 mg/kg | 1.4 | > 50 mg/kg | – | – | –
CC(O)CN(C)c1nc2cc(-c3ccccc3)nnc2c2ccccc12 (centres undefined) | 136 nM | 30 mg/kg | 300 mg/kg | > 50 mg/kg | 1.4 | > 50 mg/kg | – | – | –
CN1CCN=C(c2ccccc2)c2cc(Cl)ccc21 [MEDAZEPAM] | 528 nM | – | – | – | 1.9 | – | – | – | –
c1ccc(-c2cc3nc(N4CCCC4)c4ccccc4c3nn2)cc1 | 11.4 nM | 5 mg/kg | 300 mg/kg | > 50 mg/kg | 1.6 | > 50 mg/kg | – | – | –
c1ccc(-c2cc3ncc4ccccc4c3nn2)cc1 | 4000 nM | – | – | – | – | – | – | – | –
CN(C)c1nc2cc(-c3ccccc3)nnc2c2ccccc12 | 28.4 nM | 10 mg/kg | > 600 mg/kg | > 100 mg/kg | 1.2 | > 100 mg/kg | – | – | –
Cc1cc2nc(N3CCCC3)c3ccccc3c2nn1 | 245 nM | 20 mg/kg | – | > 50 mg/kg | 1 | > 50 mg/kg | 200 mg/kg | – | –
CN(C)c1nc2cc(-c3ccc(Cl)cc3)nnc2c2ccccc12 | 9300 nM | – | – | – | – | – | – | – | –
CN1C(=O)CN=C(c2ccccc2)c2cc(Cl)ccc21 [DIAZEPAM] | – | 0.5 mg/kg | – | – | – | – | – | 0.2% | 0.18%
Cc1nnc2ccc(-c3cccc(C(F)(F)F)c3)nn12 [CI-218872] | 198 nM | – | – | – | – | – | – | – | –
COCCN(CCOC)c1nc2cc(-c3ccc(Cl)cc3)nnc2c2ccccc12 | 32500 nM | – | – | – | – | – | – | – | –
CC(O)CN(C)c1nc2cc(-c3ccc(Cl)cc3)nnc2c2ccccc12 (centres undefined) | 17800 nM | – | – | – | – | – | – | – | –
COc1ccc(-c2cc3nc(N(C)CC(C)O)c4ccccc4c3nn2)cc1 (centres undefined) | 221 nM | 30 mg/kg | > 600 mg/kg | > 100 mg/kg | 1.4 | > 100 mg/kg | – | – | –
COc1ccc(-c2cc3nc(N4CCCC4)c4ccccc4c3nn2)cc1 | 18.7 nM | 20 mg/kg | > 600 mg/kg | > 100 mg/kg | – | > 100 mg/kg | – | – | –
Clc1ccc(-c2cc3nc(N4CCCC4)c4ccccc4c3nn2)cc1 | 3480 nM | – | – | – | – | – | – | – | –
COc1ccc(-c2cc3nc(N4CCC4)c4ccccc4c3nn2)cc1 | 69.6 nM | 30 mg/kg | 600 mg/kg | > 100 mg/kg | – | > 100 mg/kg | – | – | –
